Activity calls are given as the source filed them. No cut-off for these calls is given here.
Legend:
[1] = target: T1, Butyrophilin subfamily 3 member A1 (Homo sapiens, UniProt O00481); test: Binding affinity to butyrophilin 3A1 in human Vgamma9/Vdelta2 T-cells assessed as activation of Vgamma9/Vdelta2 T-cells by upregulation of CD69 and CD25 after 18 hrs
Summary of the method: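 Healthy-donor PBMC incubated 18 h with medium or titrated compound (up to 100 μM). TCR Vγ9+/Vδ2+ cells were gated and scored by flow cytometry for surface CD69 and CD25 upregulation versus medium control.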

[2] = species on record: Homo sapiens; test: Upregulation of CD69/CD25 levels in human CD8-positive T cells expressing alpha-beta TCR; assay type: functional, cell-based
Summary of the method: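 Healthy-donor human PBMC incubated 18 h with medium or compound (range up to 100 μM). CD3+ CD8+ αβ T cells were gated and analysed by flow cytometry for cell-surface CD69 and CD25 upregulation.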

[3] = target: T1, Butyrophilin subfamily 3 member A1; test: Binding affinity to butyrophilin 3A1 in human Vgamma9/Vdelta2 T-cells assessed as activation of Vgamma9/Vdelta2 T-cells by measuring levels of CD69 and CD25 at 0.1 uM after 18 hrs relative to control
Summary of the method: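 Healthy-donor PBMC incubated 18 h with medium or titrated compound (up to 100 μM). TCR Vγ9+/Vδ2+ cells were gated and scored by flow cytometry for surface CD69 and CD25 upregulation versus medium control. EC50 was taken from titration curves, n = 4–5 donors.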
Target sequence in this assay (O00481 30-513 limits assumed): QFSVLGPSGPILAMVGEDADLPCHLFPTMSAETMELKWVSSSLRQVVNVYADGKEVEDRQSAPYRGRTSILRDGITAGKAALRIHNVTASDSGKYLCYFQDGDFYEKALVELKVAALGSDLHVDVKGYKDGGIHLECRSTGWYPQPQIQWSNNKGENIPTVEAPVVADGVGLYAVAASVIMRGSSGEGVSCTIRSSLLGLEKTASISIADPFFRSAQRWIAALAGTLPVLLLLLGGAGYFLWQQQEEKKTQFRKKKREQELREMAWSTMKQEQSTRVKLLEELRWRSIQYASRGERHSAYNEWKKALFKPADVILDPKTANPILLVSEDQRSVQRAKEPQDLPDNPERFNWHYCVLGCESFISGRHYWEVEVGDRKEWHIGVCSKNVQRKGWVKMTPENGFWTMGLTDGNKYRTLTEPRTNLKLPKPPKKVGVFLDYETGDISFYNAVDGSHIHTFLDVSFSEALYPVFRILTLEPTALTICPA

[4] = target: T1, Butyrophilin subfamily 3 member A1; test: Binding affinity to butyrophilin 3A1 in human Vgamma9/Vdelta2 T-cells assessed as activation of Vgamma9/Vdelta2 T-cell-mediated lysis of human T24 cells preincubated for 4 hrs followed by compound washout measured after 18 hrs
Summary of the method: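 T24 urinary bladder carcinoma cells (target) pulsed 4 h with 10 nM prodrug, medium, or 10 μM zoledronate. They were then cocultured 18 h with in vitro expanded Vγ9/Vδ2 T cells (effector) across target/effector ratios. Specific killing was scored by amine-reactive dead cell marker staining. Summary is at 1:10 target/effector, mean ± SD, n = 2, with one-way ANOVA.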
Target sequence in this assay (O00481 30-513 limits assumed): as above

[5] = target: T1, Butyrophilin subfamily 3 member A1; test: Binding affinity to butyrophilin 3A1 in human Vgamma9/Vdelta2 T-cells assessed as activation of Vgamma9/Vdelta2 T-cells by measuring levels of CD69 and CD25 at 10 uM after 18 hrs relative to control
Summary of the method: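 Human PBMC from healthy donors incubated 18 h with medium or compound (titrations up to 100 μM). Vγ9/Vδ2 T cells gated by TCR Vγ9 and Vδ2 expression. Surface CD69 and CD25 upregulation measured by flow staining and compared with medium control. n = 4–5 donors.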
Target sequence in this assay (O00481 30-513 limits assumed): as above

[6] = target: T1, Butyrophilin subfamily 3 member A1; test: Ratio of ED50 for binding affinity to butyrophilin 3A1 in human Vgamma9/Vdelta2 T-cells for Vgamma9/Vdelta2 T-cell-mediated lysis of human T24 cells to EC50 for binding affinity to butyrophilin 3A1 for activation of Vgamma9/Vdelta2 T-cells
Target sequence in this assay (O00481 30-513 limits assumed): as above

[7] = target: T1, Butyrophilin subfamily 3 member A1; test: Potency index, ratio of zoledronate EC50 to test compound EC50 for binding affinity to butyrophilin 3A1 in human Vgamma9/Vdelta2 T-cells assessed as activation of Vgamma9/Vdelta2 T-cells by upregulation of CD69 and CD25
Target sequence in this assay (O00481 30-513 limits assumed): as above

SMILES | EC50 [1] [µM] | Activity [2] | Activity [3] [%] | ED50 [4] [µM] | Activity [5] [%] | Ratio [6] | Activity [1] | Ratio EC50 [7]
C/C(=C\COP(=O)(N[C@@H](C)C(=O)OC(C)(C)C)Oc1ccccc1)CO[Si](C)(C)C(C)(C)C (some centres not stated) | 0.00892 | inactive | 29.9 | > 100 |  |  |  | 
O=P(O)(O)C(O)(Cn1ccnc1)P(=O)(O)O [ZOLEDRONIC ACID] | 0.487 | inactive |  | > 100 | 39.2 |  |  | 
COC(=O)[C@H](C)NP(=O)(OC/C=C(\C)CO[Si](C)(C)C(C)(C)C)Oc1ccccc1 (some centres not stated) | 0.00138 | inactive | 39 | 29.5 |  | 21400 |  | 
C/C(=C\CO)CO[Si](C)(C)C(C)(C)C |  |  |  |  |  |  | inactive | 
C/C(=C\COP(=O)(N[C@@H](C)C(=O)OCc1ccccc1)Oc1ccccc1)CO[Si](C)(C)C(C)(C)C (some centres not stated) | 0.00045 | inactive | 50.6 | 8.51 |  | 12900 |  | 1080
C/C(=C\COP(=O)(N[C@@H](C)C(=O)OC(C)C)Oc1ccccc1)CO[Si](C)(C)C(C)(C)C (some centres not stated) | 0.0106 | inactive | 31 | 83.2 |  | 7830 |  | 
C/C(=C\COP(=O)(O)OP(=O)(O)O)CO |  | inactive |  | > 100 |  |  |  | 

From ChEMBL document CHEMBL4118107, “Synthesis and Biological Evaluation of ( E)-4-Hydroxy-3-methylbut-2-enyl Phosphate (HMBP) Aryloxy Triester Phosphoramidate Prodrugs as Activators of Vγ9/Vδ2 T-Cell Immune Responses” (J Med Chem, 2018)
